Data as given in PMC6217654 (ACS Omega, 2018).
Peptide text beside a SMILES is read from it.

Tests used:
[1] = tested on: reserpine-induced hypothermia mice; assay: Antagonistic effect on reserpine-induced hypothermia in mice; format: in vivo; settings: p.o.; for CNS effect (reserpine-induced hypothermia), in words, SAR comparison: mice, data not shown or compared with 64
In short: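 Male ddY mice (bought at 6 weeks, 1-week quarantine, ~25 °C). Reserpine 3 mg/kg s.c.; mice with rectal temperature ≤30 °C about 18 h later were used. Test compound in saline p.o. at 5 μmol/kg, TRH at 50 μmol/kg, saline controls. Rectal temperature by thermistor before and up to 7 h post-dose. Trapezoidal AUC0–7h, with saline AUC subtracted. Mean ± SD, ≥3 animals.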

[2] = Free fraction ratio; format: in vitro ADME, rat; settings: in vitro
[3] = PK of TRH mimetics in rat, cassette dosing i.v. and p.o.; format: in vivo; settings: for MRT / Vd / clearance / half-life: male, Sprague-Dawley, plasma, iv, 1 umol/kg; for BA: oral 2 μmol/kg vs i.v. 1 μmol/kg
In short: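 Cassette dosing in rats (n = 2, 302–364 g). p.o.: 2 μmol/5 mL/kg in DMSO/0.5% methylcellulose 1/4. i.v.: 1 μmol/1 mL/kg in DMSO/propylene glycol 1/1. Heparinized jugular blood; plasma precipitated with methanol/acetonitrile 1/1; LC/MS/MS, ESI positive. t1/2 from terminal phase; MRT by linear trapezoid with monoexponential extrapolation; BA = dose-normalized po/iv AUC ratio. Mean of two animals.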

[4] = cited from earlier work
[5] = tested on: rats with Ara-C-induced cerebellar damage; assay: Ara-C-induced cerebellar ataxia in rats, open field fall index; format: in vivo, rat
[6] = PK of TRH and 79 after oral administration to fasted conscious rats; format: in vivo, rat; settings: male, Wistar, rat, plasma, po, 40 mg/kg
In short: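 Male Wistar rats (10–11 weeks, 230–274 g, n ≥ 4), fasted from the evening before dosing to the 12 h sample. Jugular cannula placed under isoflurane 2–3 days before. Single p.o. dose of 40 mg/4 mL/kg in saline. Heparinized blood (~0.3 mL) drawn via cannula; plasma deproteinized with methanol; HPLC with UV absorbance detection. Cmax, Tmax, AUC0–8h given as mean ± SD.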

[7] = target: human TRH-R; settings: read-out: Ki for human TRH-R; in vitro binding, reported previously; cited from earlier work

MRT [3] [min] | Vd [3] [L/kg] | clearance [3] [L/h/kg] | half-life [3] [min] | Compound | CNS effect (reserpine-induced hypothermia), in words, SAR comparison [1] | further results
– | – | – | – | NC(=O)[C@@H]1CCCN1C(=O)[C@H](Cc1cncs1)NC(=O)[C@@H]1CCC(=O)N1 [Compound 56, L-Pyroglutamyl-[3-(thiazol-5-yl)-L-alanyl]-L-prolinamide] | less than that of 64 | –
– | – | – | – | NC(=O)[C@@H]1CSCN1C(=O)[C@H](Cc1cscn1)NC(=O)[C@@H]1CCC(=O)N1 [Compound 57, 3-{N-L-Pyroglutamyl-[3-(thiazol-4-yl)-L-alanyl]}-(4R)-4-thiazolidinecarboxamide] (HELM PEPTIDE1{[Glp].[O=C([C@H](Cc1cscn1)N[*:1])[*:2]].[O=C([C@@H]1CSCN1[*:1])[*:2]].[am]}$$$$V2.0) | less than that of 64 | –
– | – | – | – | NC(=O)[C@@H]1CCCN1C(=O)[C@H](Cc1cscn1)NC(=O)[C@@H]1COC(=O)N1 [Compound 58, {[(4S)-(2-Oxooxazolidine-4-yl)carbonyl]-3-(thiazol-4-yl)-L-alanyl}-L-prolinamide] | maintained | –
– | – | – | – | C[C@H]1OC(=O)N(C)[C@@H]1C(=O)N[C@@H](Cc1cscn1)C(=O)N1CCC[C@H]1C(N)=O [Compound 60, {[(4S,5R)-3,5-Dimethyl-2-oxooxazolidine-4-carbonyl]-3-(thiazol-4-yl)-L-alanyl}-L-prolinamide] | decreased the CNS effects | –
– | – | – | – | C[C@H]1OC(=O)N(Cc2ccccc2)[C@@H]1C(=O)N[C@@H](Cc1cscn1)C(=O)N1CCC[C@H]1C(N)=O [Compound 61, {[(4S,5R)-3-Benzyl-5-Methyl-2-oxooxazolidine-4-carbonyl]-3-(thiazol-4-yl)-L-alanyl}-L-prolinamide] | decreased the CNS effects | –
– | – | – | – | C[C@H]1OC(=O)N[C@@H]1C(=O)N[C@@H](Cc1cncs1)C(=O)N1CCC[C@H]1C(N)=O [Compound 62] | less than that of 64 | –
– | – | – | – | C[C@H]1OC(=O)N[C@@H]1C(=O)N[C@@H](Cc1cscn1)C(=O)N1CSC[C@H]1C(N)=O [Compound 63, 3-{N-[(4S,5R)-(5-Methyl-2-oxooxazolidine-4-yl)carbonyl]-3-(thiazol-4-yl)-L-alanyl}-(4R)-4-thiazolidinecarboxamide] | less than that of 64 | –
14.3 | 0.19 | 0.78 | 13.5 | C[C@@H]1OC(=O)N[C@@H]1C(=O)N[C@@H](Cc1cscn1)C(=O)N1CCC[C@H]1C(N)=O [Compound 64, {[(4S,5S)-(5-Methyl-2-oxooxazolidine-4-yl)carbonyl]-3-(thiazol-4-yl)-L-alanyl}-L-prolinamide] | – | fu: free fraction ratio in serum [2]: >99%; BA [3]: 1.1%
11 | 0.16 | 0.852 | 9.8 | C[C@@H]1OC(=O)N[C@@H]1C(=O)N[C@@H](Cc1cscn1)C(=O)N1CSC[C@H]1C(N)=O [Compound 68, 3-{N-[(4S,5S)-(5-Methyl-2-oxooxazolidine-4-yl)carbonyl]-3-(thiazol-4-yl)-L-alanyl}-(4R)-4-thiazolidinecarboxamide] | – | fu: free fraction ratio in serum [2]: >99%
14.6 | 0.25 | 1.04 | 26.2 | C[C@@H]1OC(=O)N[C@@H]1C(=O)N[C@@H](Cc1cscn1)C(=O)N1CCC[C@H]1C#N [Compound 69, 1-{N-[(4S,5S)-(5-Methyl-2-oxooxazolidine-4-yl)carbonyl]-3-(thiazol-4-yl)-L-alanyl}-(2S)-2-cyanopyrrolidine] | – | fu: free fraction ratio in serum [2]: >99%
– | – | – | – | C[C@@H]1OC(=O)N[C@@H]1C(=O)N[C@@H](Cc1cncs1)C(=O)N1CCC[C@H]1C [Compound 71, 1-{N-[(4S,5S)-(5-Methyl-2-oxooxazolidine-4-yl)carbonyl]-3-(thiazol-5-yl)-L-alanyl}-(2R)-2-methylpyrrolidine] | less than that of 64 | –
– | – | – | – | C[C@@H]1OC(=O)N[C@@H]1C(=O)N[C@@H](Cc1c[nH]cn1)C(=O)N1CCC[C@H]1C [Compound 72, 1-{N-[(4S,5S)-(5-Methyl-2-oxooxazolidine-4-yl)carbonyl]-L-histidyl}-(2R)-2-methylpyrrolidine] | less than that of 64 | –
– | – | – | – | C[C@@H]1OC(=O)N[C@@H]1C(=O)N[C@@H](Cc1cscn1)C(=O)N1CCC[C@H]1C(=O)OCc1ccccc1 [Compound 74, {[(4S,5S)-5-Methyl-2-oxooxazolidine-4-carbonyl]-3-(thiazol-4-yl)-L-alanyl}-L-proline Benzyl Ester] | less than that of 64 | –
3.7 | 0.33 | 5.35 | 3 | NC(=O)[C@@H]1CCCN1C(=O)[C@H](Cc1cnc[nH]1)NC(=O)[C@@H]1CCC(=O)N1 [TRH, L-pGlu–L-His–L-Pro-NH2, reference compound] | – | t1/2 of degradation by the brain homogenate [4]: 7.9 min; fall index ([5]; 10 mg/kg i.v. once, 30 min post-dose, mean ± SE, vehicle 2.06 ± 0.09): 1.05 ± 0.22; fall index ([5]; 30 mg/kg i.v. once, 30 min post-dose, mean ± SE, vehicle 2.06 ± 0.09): 0.87 ± 0.17; fall index ([5]; TRH 30, 100 and 300 mg/kg p.o. once daily for 7 days): no significant decrease; rectal temperature compared with saline levels ([1]; 79 5 μmol/kg from 2 to 7 h, TRH 50 μmol/kg from 0 to 7 h): almost the same low rectal temperature profiles as the saline levels; rectal temperature ΔAUC0–7h = AUC0–7h(compounds) – AUC0–7h(saline) ([1]; reserpine-induced hypothermia mice, TRH 50 μmol/kg, 79 5 μmol/kg): –4.0 ± 3.3 °C·h; rectal temperature AUC0–7h ([1]; reserpine-induced hypothermia mice, TRH 50 μmol/kg, 79 5 μmol/kg, mean ± SD): 201.4 ± 3.3 °C·h; AUC(0-t) [6]: 0.068 ± 0.072 µg·h/mL; Cmax [6]: 0.05 ± 0.039 µg/mL; Tmax [6]: 45 ± 17.4 min; Ki [7]: 0.128 µM

Compound | MRT [3] [min] | Vd [3] [L/kg] | clearance [3] [L/h/kg] | half-life [3] [min] | CNS effect (reserpine-induced hypothermia), in words, SAR comparison [1] | further results
C[C@@H]1OC(=O)N[C@@H]1C(=O)N[C@@H](Cc1cscn1)C(=O)N1CCC[C@H]1C [Compound 70, 1-{N-[(4S,5S)-(5-Methyl-2-oxooxazolidine-4-yl)carbonyl]-3-(thiazol-4-yl)-L-alanyl}-(2R)-2-methylpyrrolidine] | 19.1 | 0.58 | 1.84 | 21.6 | – | fu: free fraction ratio in serum [2]: >99%; BA [3]: 4.7%
